Screens from PubChem.
MT stabilizer: microtubule stabilizers in HeLa cells | AID 2205 | % tubulin-high responders, % at 10 µM | 200,000 tested, 0.83% active | HeLa tubulin immunostaining HCS, 24 h; share of cells brighter than vehicle mean+2SD;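 active = plate Z-score above 3 for both tubulin-high and condensed-nucleus cell shares, with cell loss under 80%, at 10 µM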;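 also: anti alpha tubulin signal scored within the nucleus-defined area of each cell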
Ba/F3 V617F tox: loss of viability in JAK2V617F-driven Ba/F3 cells; Ba/F3 EpoR-JAK2V617F viability, ATP luminescence; inhibition, % at 5.6 µM; 220,000 tested, 1.1% active; AID 1446;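 active = inhibition above the campaign mean plus 3 SD over all tested compounds, cut at about 24% in these data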;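 also: cytokine-independent growth of Ba/F3 cells driven by EpoR plus mutant JAK2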
IEC-6 tox: counter-screen for KLF5 inhibitors: cytotoxicity in IEC-6 cells; 290,000 tested, 0.78% active; inhibition, % at 5 µM; IEC-6 cytotoxicity, luminescence viability; AID 1825; in the data active = inhibition above about 22%
BaF3 parental: parental Ba/F3 viability inhibition as JAK2V617F counter-screen; CellTiter-Glo ATP luminescence; inhibition, % at 5.6 µM; 220,000 tested, 1.1% active;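 active = inhibition above a per-campaign cutoff, the mean inhibition of all tested compounds plus 3 SD, cut at about 27% in these data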
KLF5 inhibitor: inhibitors of KLF5 expression. DLD-1 KLF5 promoter-luciferase reporter, luminescence. inhibition, % at 5 µM. 290,000 tested, 0.23% active;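 active = inhibition above a per-plate limit of that plate's mean compound inhibition plus 3 SD, cut at about 60% in these data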;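 also: higher means less KLF5 promoter-driven luciferase light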
bCat nuc transl: beta-catenin nuclear translocation modulation. HeLa beta-catenin nuclear translocation, immunofluorescence imaging. nuclear translocation activity, % at 5 µM. 190,000 tested, 0.3% active. AID 1665;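 active = nuclear translocation activity above 50% at 5 µM, with a well cell count of 50 or more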;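 also: per-cell ratio of nuclear to cytoplasmic median beta-catenin stain intensity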
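Test system: human HeLa cells, native beta-catenin. Compound dosing: 5 µM primary single dose, 0.1% DMSO, 0.02–20 µM confirmation series. Incubation: compound exposure 24 h at 37°C. Detection: beta-catenin immunostaining with DAPI counterstain, 20x imaging, 6 fields/well. Read-out basis: Nuclear/cytoplasmic beta-catenin signal ratio, % activation.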
A number is an active result; i = inactive; nt = no result given. This is a sample that favours compounds with a hit; in the whole collection about 2.1% have one here.

SMILES	MT stabilizer	Ba/F3 V617F tox	IEC-6 tox	BaF3 parental	KLF5 inhibitor	bCat nuc transl
COc1ccc(OC)c(Cc2nnc(CCC(=O)NC3CCCCCCC3)o2)c1	i	i	i	i	i	i
CC1=[N+](C)c2ccc3ccccc3c2C1(C)C	i	53	i	54	i	i
S=C1NCCOCCNC(=S)NCCOCCOCCN1	i	i	i	i	i	i
O=C(Cc1ccccc1)NCc1ccc2c(c1)OCO2	i	i	i	i	i	nt
Clc1ccc(C[n+]2cc(-c3ccccc3)n3c2CCC3)cc1Cl	i	85	i	71	i	i
COc1cc2c(cc1OC)-c1cc3ccc4c(c3c[n+]1CC2)OCO4	i	49	i	57	i	nt
C=CCN1C(=O)C2C3C=CC(C2C1=O)C1C2C(=O)N(CC=C)C(=O)C2C31 (configuration not stated)	i	i	i	i	i	i
COc1cc(SC)ccc1C(=O)N1CCN(c2ccccc2OC)CC1	23	i	31	i	i	50
O=C(NNc1c2ccccc2nc2ccccc12)c1ccc(O)cc1	i	49.2	i	65.0	i	i
COc1ccc(C2=NN(CC(=O)Nc3cc(C)ccc3C)C(=O)CC2)cc1	nt	i	i	i	i	i
CC(=O)c1cccc(NC(=O)Nc2nc(C)cc(C)n2)c1	nt	nt	i	nt	i	nt
Cc1ccc(Cc2cnc(NC(=O)c3ccco3)s2)cc1	i	i	i	i	i	i
COC(=O)c1ccc(CSc2nnc(Nc3ccc(OC)cc3)s2)o1	i	i	i	i	i	i
CN(C)c1cc(-c2ccccc2)nc(N)n1	13	nt	nt	nt	nt	nt
Cn1c(=O)[nH]c(=O)c2c1nc(N1CCCC1)n2CCCSc1nc2ccccc2o1	i	i	i	i	i	nt
C=C(C)c1cccc(C(C)(C)NC(=O)N(Cc2ccccc2)Cc2ccco2)c1	i	i	i	i	i	nt
CCOC(=O)c1c(C)[nH]c(C(=O)COC(=O)/C=C/c2ccc(OC(F)F)cc2)c1C	i	i	i	65	i	i
C=C(c1ccc(OC)cc1)c1ccc(OC)cc1	i	i	i	i	i	88.2
Nc1nc(SCC(=O)Nc2ccc(OC(F)(F)F)cc2)[nH]c(=O)c1NC(=O)c1ccc(Br)o1	nt	nt	i	nt	i	nt
C=CC#CC[N+]1(CC#Cc2ccccc2)CCOCC1	i	i	i	i	i	i
CCN(CC)c1ccc(NC(=O)c2ccccc2F)cc1	52	i	i	i	i	nt
CCOC(=O)c1sc(C)c(C(=O)NC2CCCCC2)c1N	i	i	i	i	i	118.5
CCOC(=O)c1[nH]c(C)c(C(=O)OCC)c1C	i	i	i	i	i	nt
O=C(NNc1c2ccccc2nc2ccccc12)c1ccccc1O	i	i	i	i	i	i
CNc1ccc(Br)cc(C(=O)/C=C/c2ccc(OC)cc2OC)c1=O	i	i	i	i	i	i
SMILES	MT stabilizer	Ba/F3 V617F tox	IEC-6 tox	BaF3 parental	KLF5 inhibitor	bCat nuc transl
CNc1ccc(Br)cc(C(=O)/C=C/c2ccc(Cl)cc2Cl)c1=O	9.3	i	i	i	i	i
COc1ccc2c(c1)C1C=CCC1C(c1cc3c(cc1Br)OCO3)N2 (configuration not stated)	38.5	i	i	i	i	nt
O=C(CCNC(=O)Cn1ccc2ccccc2c1=O)NCc1ccc(F)cc1Cl	i	i	i	i	i	i
CN1/C(=C\C(=O)C[n+]2cccc(C(N)=O)c2)C(C)(C)c2ccccc21	i	i	i	i	i	i
O=C(CSc1ccc(Cl)cc1)Nc1ccccc1N1CCN(C(=O)c2ccccc2)CC1	i	i	i	67.7	i	nt
COc1ccc(COc2cc(-c3cccc(OC)c3)nc3ccc(N)cc23)cc1	i	80.7	i	83.7	i	nt
COc1ccc2oc(=O)c(-c3nnc(NCc4ccco4)s3)cc2c1	46	i	i	i	i	i
CCc1c(C)nc2ncnn2c1NCCc1ccc(Cl)cc1	i	i	i	38.6	i	i
CCC[N+]1(CC#CCC(c2ccccc2)c2ccccc2)CCCCC1	nt	nt	i	nt	i	nt
Cc1cc(=O)[nH]c(SCC(=O)Nc2ccccc2C#N)c1C#N	43.5	i	i	i	i	i
COc1ccc(Cn2c(-c3ccc(Br)cc3)c[n+]3ccccc23)cc1	i	72	i	64	i	i
O=C(/C=C/c1ccco1)Nc1sc2c(c1C(=O)O)CCC2	i	i	i	i	i	i
O=C(Cc1ccccc1)Nc1scc(-c2ccccc2)c1C(=O)N1CCOCC1	i	i	i	i	i	i
c1ccc2c(c1)CCN(C1=Nc3cccc4cccc1c34)C2	i	i	i	i	i	i
CC(=O)c1ccc(Nc2nc(=O)c3cccnc3s2)cc1	i	i	i	i	i	i
CC(=O)Nc1cccc(C(=O)Nc2ccccc2N2CCOCC2)c1	32.4	i	i	i	i	i
CCCCn1c(CN2CCN(c3ccccc3)CC2)nc2c1c(=O)n(C)c(=O)n2C	i	i	i	28.5	i	i
CCOC(=O)c1cnn(-c2nc(-c3ccc(C)cc3)cs2)c1C(F)(F)F	29	i	i	i	i	i
CCOCCCNC(=O)/C(C#N)=C/c1cc(OC)c(O)c([N+](=O)[O-])c1	24	i	i	i	i	i
Cn1c(N)c(C(=O)COC(=O)CC2CC3CCC2C3)c(=O)n(C)c1=O (configuration not stated)	i	i	i	60	i	i
COCCn1c(C)cc(C2=NNC(=NC3CC3)SC2)c1C	i	i	i	i	79	i
N#CCCN(NC1=NS(=O)(=O)c2ccccc21)C(=O)c1ccccc1Br	nt	nt	i	nt	i	nt
[O-]/C(=C(\C(=S)NCCN1CCOCC1)[n+]1ccccc1)c1ccc(Cl)s1	i	i	i	i	i	i
COc1cc(C)c(Cc2cnc(N)nc2N)cc1OC	nt	33	i	i	i	i
CC1Cc2ccccc2N1C1=CC(=O)CCC1 (configuration not stated)	i	54	i	66	i	i
SMILES	MT stabilizer	Ba/F3 V617F tox	IEC-6 tox	BaF3 parental	KLF5 inhibitor	bCat nuc transl
CCOC(=O)C1CCCN(S(=O)(=O)c2ccccc2)C1 (configuration not stated)	i	i	i	i	i	i
O=C(Cn1cnc2sc(-c3ccccc3)cc2c1=O)NCCc1ccccc1	i	i	i	i	i	nt
Fc1ccccc1CSc1nnc(-c2cnccn2)n1Cc1ccco1	i	i	i	i	i	i
CCn1cnc2cc([N+](=O)[O-])ccc21	i	i	i	i	i	i
CC(=O)Nc1ccc(S(=O)(=O)N2CCN(c3ncccn3)CC2)cc1	nt	nt	i	nt	i	nt
O=C(Nc1ccc(S(=O)(=O)N2CCOCC2)cc1)c1ccc(CN2CCc3ccccc3C2)cc1	i	63	i	51	i	i
Cn1ncc(N=Cc2c(O)ccc3ccccc23)c1C(=O)Nc1cccc(Cl)c1	15	i	i	i	i	i
CCC(=NCCc1c(C)[nH]c2ccc(C)cc12)C1=C(O)CC(c2ccccc2)CC1=O (configuration not stated)	15.5	i	i	i	i	135.3
COc1ccc(S(=O)(=O)Cc2ccc(C(=O)N3CCN(c4cccc(C)c4C)CC3)o2)cc1	22	i	i	i	i	i
